What all share (format): functional
For experiment [1], the system named is Fusarium oxysporum. Briefly: Fungitoxicity against Fusarium oxysporum assessed as inhibition of mycelia growth at 28 +/- 1 degC at 1000 ug/mL for 96 hr by poisoned food technique. An outline of the steps: (§1)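 Poisoned food technique in Czapek's agar dishes, with test compound incorporated at 10, 100 or 1000 μg/mL. Fungus inoculated at the dish centre and incubated 96 h at 28 ± 1 °C. Percent inhibition = 100 × (mean hyphal diameter in control − mean hyphal diameter in test) / mean hyphal diameter in control. Three replicate assays per treatment and six replicate controls. Griseofulvin and Dithane M-45 served as standards.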

Experiment [2] deals with Fusarium oxysporum. Briefly: Fungitoxicity against Fusarium oxysporum assessed as inhibition of mycelia growth at 28 +/- 1 degC at 100 ug/mL for 96 hr by poisoned food technique. An outline of the steps:
as §1

In experiment [3] the test system is Fusarium oxysporum. Briefly: Fungitoxicity against Fusarium oxysporum assessed as inhibition of mycelia growth at 28 +/- 1 degC at 10 ug/mL for 96 hr by poisoned food technique. An outline of the steps:
as §1

Experiment [4] relates to Penicillium citrinum. In words: Fungitoxicity against Penicillium citrinum assessed as inhibition of mycelia growth at 28 +/- 1 degC at 1000 ug/mL for 96 hr by poisoned food technique. The method in brief:
as §1

Experiment [5] relates to Penicillium citrinum. Briefly: Fungitoxicity against Penicillium citrinum assessed as inhibition of mycelia growth at 28 +/- 1 degC at 100 ug/mL for 96 hr by poisoned food technique. The method in brief:
as §1

Experiment [6] concerns Penicillium citrinum. Briefly: Fungitoxicity against Penicillium citrinum assessed as inhibition of mycelia growth at 28 +/- 1 degC at 10 ug/mL for 96 hr by poisoned food technique. The method in brief: as §1

The source of these data is ChEMBL document CHEMBL3046804, “Synthesis and fungicidal activity of novel 3-(substituted/unsubstituted phenylselenonyl)-1-ribosyl/deoxyribosyl-1H-1,2,4-triazole” (2012).

One may read the inhibition as the change of the read-out against control, counted positive when it falls.

`O=[Se](=O)(c1ccccc1)c1ncn([C@@H]2O[C@H](CO)[C@@H](O)[C@H]2O)n1`: the inhibition at 1000 µg/mL came to 82% in experiment [1] and 89% in experiment [4]. Moreover, the results for the inhibition at 100 µg/mL in experiment [2] and in experiment [5] were 65% and 42%, respectively. Besides, the figures for the inhibition at 10 µg/mL in experiment [3] and in experiment [6] were 50% and 35%, respectively.
As for `CC(=O)OC[C@H]1O[C@@H](n2cnc([Se](=O)(=O)c3ccc(C)cc3)n2)C[C@@H]1OC(C)=O`, the inhibition at 1000 µg/mL in experiment [1] was 45%; in experiment [4] it was 42%. The inhibition at 100 µg/mL is 35% in experiment [2] and 31% in experiment [5]. The inhibition at 10 µg/mL turned out to be 26% in experiment [3] and 17% in experiment [6].
Take `CC(=O)OC[C@H]1O[C@@H](n2cnc([Se](=O)(=O)c3ccc(Cl)cc3)n2)C[C@@H]1OC(C)=O`: the inhibition at 1000 µg/mL in experiment [1] was found to be 54%; in experiment [4] it was 51%. For the same molecule, the figures for the inhibition at 100 µg/mL in experiment [2] and in experiment [5] were 26% and 35%, respectively. Besides, the inhibition at 10 µg/mL came out at 15% in experiment [3] and 16% in experiment [6].
As for `CC(=O)OC[C@H]1O[C@@H](n2cnc([Se](=O)(=O)c3ccc([N+](=O)[O-])cc3)n2)C[C@@H]1OC(C)=O`, the inhibition at 1000 µg/mL in experiment [1] was determined as 54%; in experiment [4] it was 51%. Further, the inhibition at 100 µg/mL was 28% in experiment [2] and 34% in experiment [5]. Also, the inhibition at 10 µg/mL worked out at 16% in experiment [3] and 18% in experiment [6].
Regarding `COc1ccc([Se](=O)(=O)c2ncn([C@@H]3O[C@H](CO)[C@@H](O)[C@H]3O)n2)cc1`, the inhibition at 1000 µg/mL worked out at 100% in experiment [1] and 99% in experiment [4]. Further, the inhibition at 100 µg/mL amounted to 68% in experiment [2] and 49% in experiment [5]. The inhibition at 10 µg/mL in experiment [3] is 55%; in experiment [6] it was 39%.
Take `Cc1ccc([Se](=O)(=O)c2ncn([C@@H]3O[C@H](CO)[C@@H](O)[C@H]3O)n2)cc1`: the inhibition at 1000 µg/mL in experiment [1] stood at 88%; in experiment [4], 80%. The values for the inhibition at 100 µg/mL in experiment [2] and in experiment [5] were 80% and 78%, respectively. For the same molecule, the inhibition at 10 µg/mL came out at 62% in experiment [3] and 69% in experiment [6].
For the molecule `O=[Se](=O)(c1ccc(Cl)cc1)c1ncn([C@@H]2O[C@H](CO)[C@@H](O)[C@H]2O)n1`, the inhibition at 1000 µg/mL came to 100% in experiment [1] and 97% in experiment [4]. The inhibition at 100 µg/mL was determined as 72% in experiment [2] and 65% in experiment [5]. For the same molecule, the inhibition at 10 µg/mL is 44% in experiment [3] and 36% in experiment [6].
As to `O=[N+]([O-])c1ccc([Se](=O)(=O)c2ncn([C@@H]3O[C@H](CO)[C@@H](O)[C@H]3O)n2)cc1`, the figures for the inhibition at 1000 µg/mL in experiment [1] and in experiment [4] were 81% and 86%, respectively. Also, the inhibition at 100 µg/mL in experiment [2] amounted to 48%; in experiment [5], 59%. The inhibition at 10 µg/mL is 35% in experiment [3] and 37% in experiment [6].
Consider `O=[Se](=O)(c1ccccc1)c1ncn([C@H]2C[C@H](O)[C@@H](CO)O2)n1`, for which the inhibition at 1000 µg/mL in experiment [1] was found to be 77%; in experiment [4] it was 81%. The inhibition at 100 µg/mL in experiment [2] was 42%; in experiment [5], 74%. Further, the figures for the inhibition at 10 µg/mL in experiment [3] and in experiment [6] were 33% and 65%, respectively.
Consider `COc1ccc([Se](=O)(=O)c2ncn([C@H]3C[C@H](O)[C@@H](CO)O3)n2)cc1`, for which the values for the inhibition at 1000 µg/mL in experiment [1] and in experiment [4] were 91% and 76%, respectively. The inhibition at 100 µg/mL in experiment [2] was 76%; in experiment [5] it was 48%. For the same molecule, the inhibition at 10 µg/mL in experiment [3] was 65%; in experiment [6] it was 42%.
Take `Cc1ccc([Se](=O)(=O)c2ncn([C@H]3C[C@H](O)[C@@H](CO)O3)n2)cc1`: the inhibition at 1000 µg/mL in experiment [1] stood at 81%; in experiment [4], 80%. In addition, the inhibition at 100 µg/mL in experiment [2] worked out at 75%; in experiment [5], 74%. Also, the inhibition at 10 µg/mL in experiment [3] is 61%; in experiment [6] it was 67%.
As for `O=[Se](=O)(c1ccc(Cl)cc1)c1ncn([C@H]2C[C@H](O)[C@@H](CO)O2)n1`, the inhibition at 1000 µg/mL in experiment [1] came to 81%; in experiment [4], 75%. The inhibition at 100 µg/mL came to 56% in experiment [2] and 65% in experiment [5]. Besides, the inhibition at 10 µg/mL in experiment [3] worked out at 32%; in experiment [6], 31%.
Regarding `O=[N+]([O-])c1ccc([Se](=O)(=O)c2ncn([C@H]3C[C@H](O)[C@@H](CO)O3)n2)cc1`, the inhibition at 1000 µg/mL in experiment [1] amounted to 82%; in experiment [4], 87%. For the same molecule, the inhibition at 100 µg/mL came out at 60% in experiment [2] and 63% in experiment [5]. For the same molecule, the figures for the inhibition at 10 µg/mL in experiment [3] and in experiment [6] were 41% and 33%, respectively.
As to `CC(=O)OC[C@H]1O[C@@H](n2cnc([Se](=O)(=O)c3ccccc3)n2)[C@H](OC(C)=O)[C@@H]1OC(C)=O`, the inhibition at 1000 µg/mL in experiment [1] was 41%; in experiment [4], 38%. Further, the inhibition at 100 µg/mL in experiment [2] came to 32%; in experiment [5], 30%. In addition, the results for the inhibition at 10 µg/mL in experiment [3] and in experiment [6] were 15% and 12%, respectively.
On to `COc1ccc([Se](=O)(=O)c2ncn([C@@H]3O[C@H](COC(C)=O)[C@@H](OC(C)=O)[C@H]3OC(C)=O)n2)cc1`, for which the inhibition at 1000 µg/mL in experiment [1] worked out at 53%; in experiment [4], 47%. In addition, the figures for the inhibition at 100 µg/mL in experiment [2] and in experiment [5] were 44% and 32%, respectively. Also, the inhibition at 10 µg/mL in experiment [3] was 16%; in experiment [6], 17%.
Consider `CC(=O)OC[C@H]1O[C@@H](n2cnc([Se](=O)(=O)c3ccc(C)cc3)n2)[C@H](OC(C)=O)[C@@H]1OC(C)=O`, for which the inhibition at 1000 µg/mL in experiment [1] was determined as 52%; in experiment [4], 51%. For the same molecule, the inhibition at 100 µg/mL in experiment [2] stood at 37%; in experiment [5], 42%. Also, the inhibition at 10 µg/mL in experiment [3] came out at 17%; in experiment [6], 21%.
Take `CC(=O)OC[C@H]1O[C@@H](n2cnc([Se](=O)(=O)c3ccc(Cl)cc3)n2)[C@H](OC(C)=O)[C@@H]1OC(C)=O`: the inhibition at 1000 µg/mL in experiment [1] came out at 55%; in experiment [4], 53%. Moreover, the inhibition at 100 µg/mL came out at 29% in experiment [2] and 39% in experiment [5]. Also, the results for the inhibition at 10 µg/mL in experiment [3] and in experiment [6] were 14% and 22%, respectively.
Turning to `CC(=O)OC[C@H]1O[C@@H](n2cnc([Se](=O)(=O)c3ccc([N+](=O)[O-])cc3)n2)[C@H](OC(C)=O)[C@@H]1OC(C)=O`, the inhibition at 1000 µg/mL turned out to be 65% in experiment [1] and 62% in experiment [4]. The inhibition at 100 µg/mL was found to be 55% in experiment [2] and 41% in experiment [5]. The inhibition at 10 µg/mL is 30% in experiment [3] and 24% in experiment [6].
`CC(=O)OC[C@H]1O[C@@H](n2cnc([Se](=O)(=O)c3ccccc3)n2)C[C@@H]1OC(C)=O`: the figures for the inhibition at 1000 µg/mL in experiment [1] and in experiment [4] were 45% and 42%, respectively. The inhibition at 100 µg/mL amounted to 33% in experiment [2] and 32% in experiment [5]. Besides, the inhibition at 10 µg/mL in experiment [3] worked out at 25%; in experiment [6] it was 23%.
On to `COc1ccc([Se](=O)(=O)c2ncn([C@H]3C[C@H](OC(C)=O)[C@@H](COC(C)=O)O3)n2)cc1`, for which the inhibition at 1000 µg/mL was determined as 65% in experiment [1] and 64% in experiment [4]. Further, the values for the inhibition at 100 µg/mL in experiment [2] and in experiment [5] were 25% and 35%, respectively. Further, the inhibition at 10 µg/mL in experiment [3] is 17%; in experiment [6], 24%.
Consider `COC1=CC(=O)C[C@@H](C)[C@]12Oc1c(Cl)c(OC)cc(OC)c1C2=O` [GRISEOFULVIN], for which the inhibition at 1000 µg/mL in experiment [1] and in experiment [4] was 100% in each case. Further, the results for the inhibition at 100 µg/mL in experiment [2] and in experiment [5] were 95% and 94%, respectively. The inhibition at 10 µg/mL in experiment [3] is 91%; in experiment [6] it was 90%.
